Experimental findings from BindingDB's records for doi:10.1021/jm970730q (Tulane University School of Medicine, 1998) are described below.

Positions of bridges follow the written chain, without caps; N, C: chain ends. Non-standard residues stand in square brackets, D forms with d. Residues, ends and D or L forms follow the SMILES beside them. Dip = N[C@H](C(=O)O)C(c1ccccc1)c1ccccc1; 2Nal = N[C@@H](Cc1ccc2ccccc2c1)C(=O)O; 3Pal = N[C@@H](Cc1cccnc1)C(=O)O

Assay [1] concerns the target Somatostatin receptor type 4 (Homo sapiens, UniProt P31391). Description: Binding affinity towards cloned human somatostatin 4 (hsst) receptor.
Assay [2] deals with Somatostatin receptor type 1 (Homo sapiens, UniProt P30872). Put plainly: Binding affinity towards cloned human somatostatin 1 (hsst) receptor. An outline of the steps: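 Membranes from CHO-K1 cells stably transfected with the human receptor subtype (calcium phosphate transfection, G418 selection), homogenised and washed in Tris-HCl. Separated by filtration on PEI-soaked GF/C filters; nonspecific binding with 1.0 µM SRIF.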
Chain of Somatostatin receptor type 1 (P30872 whole entry): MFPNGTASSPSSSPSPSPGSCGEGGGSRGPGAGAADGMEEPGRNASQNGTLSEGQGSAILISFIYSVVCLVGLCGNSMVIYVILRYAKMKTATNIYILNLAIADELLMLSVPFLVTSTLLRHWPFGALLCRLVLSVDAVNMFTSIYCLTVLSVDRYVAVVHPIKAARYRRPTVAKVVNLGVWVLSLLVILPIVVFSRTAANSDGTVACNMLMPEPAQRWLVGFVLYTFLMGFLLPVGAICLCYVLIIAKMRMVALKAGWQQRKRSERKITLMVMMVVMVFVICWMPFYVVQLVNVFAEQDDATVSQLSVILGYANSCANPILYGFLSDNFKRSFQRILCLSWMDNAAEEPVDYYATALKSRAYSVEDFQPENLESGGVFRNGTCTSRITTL

Chain of Somatostatin receptor type 4 (P31391 whole entry): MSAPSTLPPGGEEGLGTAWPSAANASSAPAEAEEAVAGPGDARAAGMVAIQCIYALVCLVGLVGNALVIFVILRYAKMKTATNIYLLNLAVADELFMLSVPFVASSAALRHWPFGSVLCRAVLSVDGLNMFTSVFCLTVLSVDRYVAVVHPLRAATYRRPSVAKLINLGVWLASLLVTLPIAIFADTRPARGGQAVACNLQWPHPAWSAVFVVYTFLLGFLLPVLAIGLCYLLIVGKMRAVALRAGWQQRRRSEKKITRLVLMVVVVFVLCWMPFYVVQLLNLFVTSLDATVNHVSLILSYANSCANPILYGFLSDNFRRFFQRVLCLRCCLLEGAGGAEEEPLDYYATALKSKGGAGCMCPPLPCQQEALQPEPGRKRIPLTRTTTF

Broadly, the IC50 is the midpoint of a concentration-inhibition curve. As for `CC(C)[C@@H]1NC(=O)[C@H](CCCCN)NC(=O)[C@@H](Cc2c[nH]c3ccccc23)NC(=O)[C@H](Cc2cccnc2)NC(=O)[C@H](NC(=O)[C@@H](N)C(c2ccccc2)c2ccccc2)CSSC[C@@H](C(=O)N[C@H](C(N)=O)C(c2ccccc2)c2ccccc2)NC1=O` [H-Dip-cyclo[DCys-Pal-DTrp-Lys-Val-Cys]-Dip-NH2] (H-[Dip][dC][3Pal][dW]KVC[Dip]-NH2; disulfide 2-7), the IC50 in assay [1] and in assay [2] was 1000 nM throughout.
In assay [2], `CC(C)[C@@H]1NC(=O)[C@H](CCCCN)NC(=O)[C@@H](Cc2c[nH]c3ccccc23)NC(=O)[C@H](Cc2c[nH]cn2)NC(=O)[C@H](NC(=O)[C@@H](N)C(c2ccccc2)c2ccccc2)CSSC[C@@H](C(=O)N[C@H](C(N)=O)C(c2ccccc2)c2ccccc2)NC1=O` [H-Dip-cyclo[DCys-His-DTrp-Lys-Val-Cys]-Dip-NH2] (H-[Dip][dC]H[dW]KVC[Dip]-NH2; disulfide 2-7) registered an IC50 of 1000 nM.
`CC(C)[C@@H]1NC(=O)[C@H](CCCCN)NC(=O)[C@@H](Cc2c[nH]c3ccccc23)NC(=O)[C@H](Cc2c[nH]cn2)NC(=O)[C@H](NC(=O)[C@@H](N)C(c2ccccc2)c2ccccc2)CSSC[C@@H](C(=O)N[C@@H](Cc2ccc3ccccc3c2)C(N)=O)NC1=O` [H-Dip-cyclo[DCys-His-DTrp-Lys-Val-Cys]-Nal-NH2] (H-[Dip][dC]H[dW]KVC[2Nal]-NH2; disulfide 2-7) displayed an IC50 in assay [1] of 1000 nM.
